# Assay results of several laboratories.
# BTK: Tyrosine-protein kinase BTK (BTK, Homo sapiens, UniProt Q06187)
Structure (SMILES),target,observed,action,method,tested at,inhibition
CCN(CC)CCNC(=O)c1c(C)[nH]c(/C=C2\C(=O)Nc3ccc(F)cc32)c1C,BTK,enzyme activity,inhibitor,,0.3 µM,16%
O=C(CSc1nc2nccnc2c(=O)n1CCc1ccccc1)Nc1nccs1,BTK,enzyme activity,inhibitor,,10 µM,4%
CNC(=O)c1cc(Oc2ccc(NC(=O)Nc3ccc(Cl)c(C(F)(F)F)c3)cc2)ccn1,BTK,enzyme activity,inhibitor,,10 µM,43%
CN(C)C1CCN(CC#Cc2nn(C3CCCC3)c3nc(NCc4ccccc4)ncc23)C1 (stereo not drawn),BTK,enzyme activity,inhibitor,FRET,0.1 µM,8%
CNCc1ccc(-c2cc(-c3nc(-c4ccc(S(=O)(=O)C(C)C)cc4)cnc3N)on2)cc1,BTK,enzyme activity,inhibitor,,2 µM,6%
CCCS(=O)(=O)Nc1ccc(F)c(C(=O)c2c[nH]c3ncc(-c4ccc(Cl)cc4)cc23)c1F,BTK,enzyme activity,inhibitor,,1 µM,< 10%
CCN(CC)CCNC(=O)c1c(C)[nH]c(/C=C2\C(=O)Nc3ccc(F)cc32)c1C,BTK,binding,,competition with immobilised ligand,0.1 µM,91.3%
COc1cc2ncnc(Nc3ccc(Oc4ccccc4)c(C)c3C)c2cc1OC,BTK,enzyme activity,inhibitor,,1 µM,33%
COc1cc2nccc(Oc3ccc(NC(=O)c4c5n(n(-c6ccc(F)cc6)c4=O)CCCC5)cc3)c2cc1OC,BTK,enzyme activity,inhibitor,,0.1 µM,-7%
COc1ccc(F)cc1C(=O)NCc1ccc(-c2nn([C@@H](C)C(F)(F)F)c(N)c2C(N)=O)cc1,BTK,enzyme activity,inhibitor,radiometric,0.1 µM,97%
Cc1ccc(Nc2nccc(N(C)c3ccc4c(C)n(C)nc4c3)n2)cc1S(N)(=O)=O,BTK,enzyme activity,inhibitor,,0.3 µM,12%
CC/C(=N\NC(=O)NCc1cccc(O)c1)c1ccc(O)c(C)c1O,"Tyrosine-protein kinase BTK (BTK, Homo sapiens, UniProt Q06187, C481S)",enzyme activity,inhibitor,,0.1 µM,-1.8%
